WNV protease inh: blocks West Nile virus NS2B-NS3 protease activity; P06935; WNV NS2B-NS3 protease, fluorogenic substrate Ex360/Em465; hits give low values; z-score (test concentration not listed); 65,000 compounds, 0.18% hits; AID 577; in the data active = z-score below about -3
tolC growth inh: E. coli tolC mutant growth inhibition. E. coli BW25113 tolC mutant growth, OD615. growth inhibition, % at 10 µM (by protocol). 65,000 compounds, 2.2% hits;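 active = growth inhibition at or above a cutoff equal to the mean over every tested compound plus 3 SD, cut at about 60% in these data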;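 also: growth measured after 20 h incubation at 37 °C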
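Test system: tolC-deleted E. coli BW25113 | Medium: LB with kanamycin 50 µg/mL | Compound dosing: Single concentration, 10 µM final per compound | Schedule: 37 °C, 20 h exposure | Measured by: OD at 615 nm | Evaluation: Percent growth inhibition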
M1 agonist: M1 muscarinic receptor agonism. 64,000 compounds, 3% hits. CHO-M1 cells, Fluo-4 calcium fluorescence, agonist mode; hits give high values. B-score at 10 µM;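 active = fluorescence rise, raw or as B-score row- and column-corrected plate score, outside the 99.7% band of its plate's samples, either direction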
AP complement: orthogonal test for alternative complement pathway inhibitors | Human serum alternative complement pathway, LPS-coated ELISA, C3 deposition; tested in compound mixtures | inhibition, % at 5 µM | 62,000 compounds, 0.08% hits | AID 1235;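 active = inhibition above 30% in each of the two pooled mixtures holding the compound, so the lower value exceeds 30%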;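 also: 0% = serum in Mg-EGTA without compound and 100% = EDTA serum blank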
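Assay system: human serum alternative complement pathway, C3 deposition on LPS-coated wells; Dosing: 5 µM per compound in ten-compound mixtures; Detection: Anti-C3 ELISA, OD 450 nm; Buffer or medium: Mg2+-EGTA GVB++ buffer containing human serum at 1:15 dilution; Timing: 1 h at 37 °C; Replication: two different pools per compound.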
E coli WT exp: E. coli BW25113 growth inhibition, expanded screen | OD600 absorbance | growth inhibition, % at 100 µM | 98,000 compounds, 0.15% hits | AID 710;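 active = growth inhibition above about 50% at one test dose, limit read from the data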;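 also: growth measured after 20 h incubation at 37 °C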
M1 antag: blocks the rat M1 muscarinic receptor response to acetylcholine | AID 628 | B-score at 10 µM | P08482 | 64,000 compounds, 3.4% hits | CHO-M1 cells, Fluo-4 calcium, ACh EC80 antagonist mode; hits give low values;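 active = calcium fluorescence response, raw or row-and-column corrected B-score, differing from the plate sample mean either way at a set confidence level, mostly lower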
M1 agonist conf: rat M1 muscarinic agonism, confirmation. shares compounds with M1 agonist. 1,700 compounds, 19% hits. CHO-M1 cells, Fluo-4 calcium fluorescence, agonist mode; actives lie on both sides. fluorescence change (max-min) at 10 µM;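 active = fluorescence change differs from the solvent-only DMSO control mean at a set confidence level in both duplicate runs; inconclusive = differs from solvent-only control mean in just one of two runs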;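 also: an EC20 dose of acetylcholine follows compound addition during the same imaging run; raw fluorescence intensity difference in instrument units with no normalization to controls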
M4 ag counter: activates rat M4 receptor in counter-screen for M1 agonists. CHO M4/Gqi5 cells, Fluo-4 calcium fluorescence, agonist mode; actives lie on both sides. 1,700 compounds, 9% hits. AID 1741. fluorescence change (max-min) at 10 µM. shares compounds with M1 agonist;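 active = fluorescence change differing from the plate's solvent-only control wells at 99.7% confidence in both duplicates, whether higher or lower; inconclusive = differs from solvent controls in only one of two duplicates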
Target sequence (P08485 whole entry, looked up): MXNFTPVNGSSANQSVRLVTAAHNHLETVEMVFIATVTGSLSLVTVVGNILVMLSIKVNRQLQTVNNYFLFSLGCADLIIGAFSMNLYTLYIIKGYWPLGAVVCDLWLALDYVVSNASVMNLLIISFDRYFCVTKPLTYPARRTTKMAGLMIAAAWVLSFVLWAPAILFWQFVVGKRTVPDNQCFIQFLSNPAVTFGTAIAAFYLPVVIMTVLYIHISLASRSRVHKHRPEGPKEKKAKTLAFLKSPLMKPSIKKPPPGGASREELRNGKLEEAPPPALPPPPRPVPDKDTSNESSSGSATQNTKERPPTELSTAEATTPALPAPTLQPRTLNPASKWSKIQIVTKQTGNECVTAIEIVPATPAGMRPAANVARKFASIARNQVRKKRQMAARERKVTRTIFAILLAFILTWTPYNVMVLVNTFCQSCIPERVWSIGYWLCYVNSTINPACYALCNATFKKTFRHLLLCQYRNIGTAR
* hit, by the source's call; u = inconclusive; x = no result given. This is a sample that favours compounds with a hit; in the whole collection about 5.2% have one here.

SMILES	WNV protease inh	tolC growth inh	M1 agonist	AP complement	E coli WT exp	M1 antag	M1 agonist conf	M4 ag counter
COc1ccc2[nH]c(=O)c(C(c3nnnn3C3CCCC3)N3CCN(Cc4ccc5c(c4)OCO5)CC3)cc2c1 (stereo not given)	x	x	x	x	0	x	x	x
Cc1cccn2c(=O)c3cc(C#N)c(=NC(=O)c4ccncc4)n(CCCOC(C)C)c3nc12	2.9	25	83*	-8	-3	0.0034	587*	511*
Cc1cc(C)n2nc(C(=O)Nc3ccc4c(c3)OCO4)nc2n1	-1.5	-4	4.5*	13	3	0.26	u	-52
O=C(NCCc1c[nH]c2ccccc12)c1cnc2sccn2c1=O	-1.3	5	3.2*	7	-2	1.1	-14	u
CCN(Cc1ccccc1)S(=O)(=O)c1nc2nc(C)c(C)c(C)n2n1	-0.3	3	-0.94	-8	-2	0.82	x	x
Clc1ccc(Cn2ncc3c(N4CCCCC4)ncnc32)cc1	0.05	32	0.68	0	-4	-0.19	x	x
CC(=Nc1cccc(O)c1)c1sc2ccccc2c1O	0.38	12	5.4*	-1	6	-0.037	43	41
CCOC(=O)N1CCC(NC(=O)c2cc3c(=O)n(C)c4ccccc4c3n2C)CC1	0.58	12	2*	10	-5	6.6e-05	u	-25
CCOc1ccc2nc(NC(=O)CS(=O)(=O)c3ccc(C)cc3)sc2c1	x	x	x	x	-19	x	x	x
Cc1c(C(=O)N2CCN(c3ccccc3F)CC2)sc2ncn(CC(=O)N3CCOCC3)c(=O)c12	0.78	-14	3.7*	12	-9	-0.0089	-15	u
COc1cc(C2CC(C(F)(F)F)n3ncc(C(=O)O)c3N2)cc(OC)c1OC (stereo not given)	-5.8*	12	-0.011	x	8	0.57	x	x
CC(C)N(Cc1nc(-c2ccc(Cl)cc2)no1)C(=O)CCC1CCCC1	0.33	72*	3.4*	8	4	0.027	u	-45
O=S(=O)(Nc1nc2ccccc2nc1N1CCN(c2ccccn2)CC1)c1ccc(Cl)cc1	2	83*	9.2*	x	-4	-0.32	46	u
CCC(=NC(C)c1ccccc1)c1c(O)n(C)c(=O)n(C)c1=O (stereo not given)	-0.66	6	3.8*	10	1	-0.51	-6.7	-28
Cc1sc2nc3ccc(N4CCCC4)nn3c(=O)c2c1C	-0.8	13	6.6*	26	x	-0.56	-8.3	-46
Cc1c(C(=O)Nc2ccc(F)cc2)oc2ccc(S(=O)(=O)N3CCC4(CC3)OCCO4)cc12	0.57	48	4.7*	14	-11	-0.85	-1.3	-35
c1csc(Cc2nc(-c3ccc(-n4cccc4)cc3)no2)c1	0.33	-9	-1.2	7	x	-0.52	x	x
CN(C(=S)NC(=O)CCCOc1ccc(Cl)cc1Cl)c1ccccc1	x	x	x	x	1	x	x	x
CCN(c1ccccc1)S(=O)(=O)c1ccc(F)cc1C	-0.8	33	15*	-2	-5	-0.018	u	-57
c1ccc(C2(CNc3ccccn3)CCCC2)cc1	x	x	x	x	12	x	x	x
C=CCn1c(=O)c(C(=O)Nc2nnc(C)s2)c(O)c2ccccc21	-0.45	-8	-0.85	10	x	0.35	x	x
COCCn1nnnc1C(c1cccc(OC)c1OC)N1CCN(C2CCCCC2)CC1 (stereo not given)	3.5	-10	18*	-7	4	0.42	u	-51
COc1ccc(CNC(=O)CSc2ncnc3nc[nH]c23)cc1	-1.2	-12	31*	26	-2	-0.83	u	-63
COc1ccccc1NC(=O)N1CCCC(c2nc3c(nnn3Cc3ccc(C)cc3)c(=O)[nH]2)C1 (stereo not given)	-0.68	14	1.1	10	0	0.13	x	x
COc1cccc2c1N1C(=O)c3c(C(=O)O)cccc3C1CC2(C)C (stereo not given)	-0.84	17	0.11	14	5	0.48	x	x
SMILES	WNV protease inh	tolC growth inh	M1 agonist	AP complement	E coli WT exp	M1 antag	M1 agonist conf	M4 ag counter
O=C(c1ccc(CNc2c(N3CCCC3)c(=O)c2=O)cc1)N1CCc2ccccc2C1	0.06	-10	0.019	-6	-5	0.37	x	x
c1ccc(CCNc2ncnc3nc[nH]c23)cc1	-0.48	1	-1.1	-2	1	-1.1	x	x
CC(=O)Nc1ccc2c(c1)OCCO2	x	x	x	x	-2	x	x	x
CC(=O)C1=C(C)NC(SCC(=O)c2ccc(-c3ccccc3)cc2)=C(C#N)C1c1cccnc1 (stereo not given)	x	x	x	x	-10	x	x	x
O=C1OCc2ccc(NC(=O)C3CCCCC3)cc21	-0.69	-14	-3.3*	13	-2	-1	-36*	-69
CCOC(=O)C1CCCN(C(=O)CCCn2nc(C)n3c(cc4sccc43)c2=O)C1 (stereo not given)	-1.5	9	42*	-5	-7	-0.67	335*	u
CCOC(=O)N1CCN(C(=O)c2cc(-c3ccc(OCC)cc3)nc3ccccc23)CC1	-0.73	8	8.7*	6	-4	-0.39	u	-37
CCN(CC)CCN1C(=O)C(=O)/C(=C(/O)c2ccncc2)C1c1ccccc1F (stereo not given)	-0.84	-23	35*	7	-15	0.047	-11	u
O=S(=O)(c1ccc(OCC(O)CN2CCN(c3ccccc3)CC2)cc1)N1CCOCC1 (stereo not given)	-0.49	-16	-0.3	11	-4	-0.55	x	x
CCOc1ccc2nc(NC(=O)CS(=O)(=O)c3ccccc3)sc2c1	-0.94	9	2.2*	7	7	0.32	-16	-38
Cc1ccc(NCN2C(=O)C3CC=C(Cl)CC3C2=O)cc1 (stereo not given)	x	x	x	x	6	x	x	x
CSc1oc(-c2ccccc2)nc1S(=O)(=O)c1ccc(C)cc1	-0.42	38	-1.1	2	-19	-0.24	x	x
O=C(Nc1cnc2ccccc2c1)c1cccc(-n2cnnn2)c1	0.23	4	4.4*	-18	0	-1	u	-35
Cc1cc(S(=O)(=O)N2CCN(c3ccc(F)cc3)CC2)c(C)s1	-0.27	4	-0.051	22	2	-0.0085	x	x
O=C1COc2ccc(C(=O)CSc3nnc(Cc4cccs4)n3-c3ccccc3)cc2N1	0.11	8	5.2*	0	33	0.45	5.3	-24
CC(C(=O)N1CCOCC1)(c1ccccc1)c1ccccc1	0.12	8	0.026	5	1	0.47	x	x
COc1cccc(NC(=O)c2cccs2)c1	-0.27	5	2.4*	5	7	-0.13	u	u
Cc1cc(C(=O)OCC(=O)N2c3ccccc3CC2C)c(C)o1 (stereo not given)	-0.21	21	0.33	9	4	-1	x	x
CCCOc1ccc(C(=O)NNC(=S)NC(C)=O)cc1	x	x	x	x	88*	x	x	x
CCc1c(C)nc2ncnn2c1N1CCCC(C(=O)NCCc2ccccc2)C1 (stereo not given)	1.5	-8	-0.11	3	7	-0.41	x	x
Cc1c(C(=O)Nc2ccc(F)cc2)oc2ccc(S(=O)(=O)N3CCCC3)cc12	-0.66	-7	0.26	-2	x	0.61	x	x

From PubChem BioAssay
